Measured values gathered from unrelated publications.
Target: MAP/microtubule affinity-regulating kinase 3 (MARK3, Homo sapiens, UniProt P27448)

| Compound | test | conditions | quantity | value |
| --- | --- | --- | --- | --- |
| COc1ncccc1-c1cnn2ccc(N3CCN(C(=O)OC(C)C)CC3)nc12 | binding, competition with immobilised ligand | 1 µM | remaining binding | 96% |
| COc1cc(Nc2ncc(F)c(Nc3ccc4c(n3)NC(=O)C(C)(C)O4)n2)cc(OC)c1OC | binding, competition with immobilised ligand | 10 µM | inhibition | 63% |
| Cn1cc(-c2cc(F)cc(N3CCn4c(cc5c4CCCC5)C3=O)c2CO)cc(Nc2ccc(N3CCN(C4COC4)CC3)cn2)c1=O | enzyme activity, inhibitor | 0.1 µM | inhibition | 6% |
| Cn1cncc1[C@](O)(COc1ccc(C#N)cc1-c1ccc(OC(F)(F)F)cc1)c1ccc(C#N)cc1 | cell-free assay, competition with immobilised ligand | 1 µM | remaining binding | 100% |
| O=c1[nH]c2ccccc2n1C1CCN(Cc2ccc(-c3[nH]c4cc5ncnc5cc4nc3-c3ccccc3)cc2)CC1 | cell-free assay | 0.5 µM | remaining signal | 103% |
| Nc1ncc(-c2nc(N3CCOCC3)nc(N3CCOCC3)n2)c(C(F)F)n1 | binding, competition with immobilised ligand | 10 µM | remaining binding | 100% |
| CC(C)(C)c1cc(C=C(C#N)C#N)cc(Br)c1O | enzyme activity, inhibitor | 0.5 µM | remaining activity | 105% |
| Cc1nn(C)cc1-c1nc2c(N3CCN(Cc4ccc(Cl)cc4)CC3)c(Cl)cnc2[nH]1 | binding, competition with immobilised ligand | 1 µM | remaining binding | 45% |
